Activity calls are given as the source filed them. No cut-off for these calls is given here.
Columns and labels:
MIA PaCa-2 [1] = assay: Inhibition of chemoresistant human MIAPaCa2 cell proliferation after 48 hrs by MTT assay; type: functional
In short: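 MiaPaCa-2 cells in DMEM with 10% FBS seeded at 15 000/well and left to attach overnight. Medium replaced with fresh medium holding a range of concentrations, or medium alone; gemcitabine control. Incubated 48 h at 37 °C, 5% CO₂, and viable cells measured by MTT. Mean ± SE of three independent experiments.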

MIA PaCa-2 [2] = assay: Inhibition of DNA synthesis in chemoresistant human MIAPaCa2 cells assessed as incorporation of [3H]thymidine into DNA after 4 hrs by liquid scintillation counting; type: functional
In short: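 MiaPaCa-2 cells seeded at 15 000/well and treated in exponential growth for 4 h, with gemcitabine as comparator. Then labelled with [³H]thymidine (10 μCi/mL) for 6 h at 37 °C, 5% CO₂. Cells harvested and incorporated radioactivity measured by liquid scintillation counting.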

MIA PaCa-2 [3] = assay: Induction of necrosis in chemoresistant human MIAPaCa2 cells up to 12 hrs by 7-aminoactinomycin D staining-based FACS analysis; type: functional
In short: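 MiaPaCa-2 cells seeded at 500 000 per 6 cm dish and left overnight, then treated or left untreated for 3, 6 and 12 h. Stained with 7-AAD for 15 min at 25 °C, then read immediately by flow cytometry; triplicate.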

Mus musculus [4] = assay: Toxicity in nude mouse xenografted with human MIAPaCa2 cells assessed as weight loss at 150 mg/kg, ip administered measured after 3 weeks; conditions: in vivo, 504 h
MIA PaCa-2 [5] = assay: Inhibition of Hsp27 protein expression in chemoresistant human MIAPaCa2 cells after 48 hrs by Western blotting; type: functional, cell-based
In short: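 MiaPaCa-2 cells treated and harvested at 48 h. Lysates loaded at 15 μg protein and blotted with rabbit polyclonal anti-human Hsp27 (1:5000) and vinculin reference (1:2000). Detected by enhanced chemiluminescence and band intensities quantified against untreated control.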

MIA PaCa-2 [6] = assay: Induction of apoptosis in chemoresistant human MIAPaCa2 cells assessed as increase in cell accumulation at sub-G1/G0 phase after 48 hrs by FACS analysis relative to control; type: functional
In short: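 MiaPaCa-2 cells treated 48 h, with untreated and gemcitabine controls. Cells trypsinized, PBS-washed and fixed overnight at 4 °C in cold 70% ethanol. Treated with RNase (500 μg/mL) and stained with propidium iodide (50 μg/mL). Sub-G1/G0 fraction read by flow cytometry on 10⁶ cells; triplicate.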

MIA PaCa-2 [7] = assay: Induction of apoptosis in chemoresistant human MIAPaCa2 cells assessed as increase in caspase 3/7 activation after 48 hrs by […] relative to gemcitabine; type: functional
In short: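 MiaPaCa-2 cells seeded at 15 000/well; 24 h later treated for 48 h, with gemcitabine and no-treatment controls. Apo-ONE homogeneous caspase-3/7 reagent added 1:1 to culture, containing fluorogenic Z-DEVD-R110 substrate. Incubated 30 min at room temperature, then fluorescence read. Triplicate.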

MIA PaCa-2 [8] = assay: Antitumor activity against human MIAPaCa2 cells xenografted in nude mouse assessed as reduction in tumor volume at 150 mg/kg, ip administered measured after 3 weeks; set-up: scale not given: the % may be the effect or the level left; conditions: route intraperitoneal
MIA PaCa-2 [9] = assay: Induction of apoptosis in chemoresistant human MIAPaCa2 cells assessed as increase in caspase 3/7 activation after 48 hrs […] relative to control; type: functional
MIA PaCa-2 [10] = assay: Inhibition of Hsp27 protein expression in chemoresistant human MIAPaCa2 cells by alexa fluor 488 staining-based immunofluorescence assay; type: functional, cell-based
In short: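 Treated and untreated MiaPaCa-2 cells fixed in 4% paraformaldehyde and permeabilized with 1% Triton. Incubated with mouse anti-Hsp27 monoclonal (1:500) overnight at 4 °C, blocked in BSA/PBS, then Alexa Fluor 488 secondary (1:750). Nuclei stained with DAPI for imaging.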

MIA PaCa-2 [11] = assay: Induction of necrosis in chemoresistant human MIAPaCa2 cells assessed as cell membrane damage associated LDH release up to 300 um after 1 hr; type: functional
In short: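 MiaPaCa-2 cells seeded at 15 000/well; 24 h later exposed to compound in DMSO for 1 h. LDH reaction mixture added 1:1 and incubated 10 min at 25 °C. Lysis buffer set as 100% release and medium as 0%. Result is released LDH over total cellular LDH; triplicate.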

MIA PaCa-2 [12] = assay: Inhibition of Hsp27 mRNA expression in chemoresistant human MIAPaCa2 cells after 24 hrs by RT-PCR analysis; type: functional
In short: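 MiaPaCa-2 cells treated 24 h. Total RNA isolated by TRIzol and reverse-transcribed. SYBR Green real-time PCR run with Hsp27 primers: 45 cycles of 95 °C 5 s, 57 °C 6 s, 72 °C 12 s, followed by a melting curve. Normalized to 18S rRNA; each sample in triplicate.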

Mus musculus [13] = assay: Toxicity in nude mouse xenografted with human MIAPaCa2 cells assessed as normal growth and behavior at 150 mg/kg, ip administered measured after 3 weeks; conditions: in vivo, 504 h
MIA PaCa-2 [14] = assay: Induction of apoptosis in chemoresistant human MIAPaCa2 cells assessed as increase in DNA/histone nucleosome release after 48 hrs by ELISA relative to control; type: functional
In short: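 MiaPaCa-2 cells seeded at 15 000/well for 24 h, then treated or left untreated for 48 h. Cells lysed after centrifugation at 200g. Supernatant put on streptavidin plate with biotin anti-histone and peroxidase anti-DNA antibodies, 2 h at room temperature. After washes, substrate added for 20 min and read at 405 nm. Expressed as fold increase in absorbance over control; triplicate.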

CCCCCC#Cc1nc(C(N)=O)n([C@@H]2O[C@H](CO)[C@@H](O)[C@H]2O)n1
inhibition (MIA PaCa-2 [1]): inactive

CCCCCc1ccc(CCc2nc(C(N)=O)n([C@@H]3O[C@H](CO)[C@@H](O)[C@H]3O)n2)cc1
inhibition (MIA PaCa-2 [1]): inactive

NC(=O)c1nc(C#Cc2ccc(C(F)(F)F)cc2)nn1[C@@H]1O[C@H](CO)[C@@H](O)[C@H]1O
inhibition (MIA PaCa-2 [1]): inactive

CCCCCc1ccc(-c2nc(C(N)=O)n([C@@H]3O[C@H](CO)[C@@H](O)[C@H]3O)n2)cc1
inhibition (MIA PaCa-2 [1]): inactive

CCCCCc1ccc(C#Cc2nc(C(N)=O)n(COCCO)n2)cc1
inhibition (MIA PaCa-2 [1]): inactive

Nc1ccn([C@@H]2O[C@H](CO)[C@@H](O)C2(F)F)c(=O)n1 [GEMCITABINE]
inhibition (INH) (MIA PaCa-2 [2]): >90% | inhibition (INH) (MIA PaCa-2 [1]): <30%

Cc1ccc(C#Cc2nc(C(N)=O)n([C@@H]3O[C@H](CO)[C@@H](O)[C@H]3O)n2)cc1
inhibition (MIA PaCa-2 [1]): inactive

CCCCCc1ccc(C#Cc2nc(C(N)=O)n([C@@H]3O[C@H](CO)[C@@H](O)[C@H]3O)n2)cc1
inhibition (MIA PaCa-2 [2]): inactive | Activity (MIA PaCa-2 [3]): <2% | Activity (Mus musculus [4]): Non-toxic | inhibition (MIA PaCa-2 [5]): Active | fold change (FC) (MIA PaCa-2 [6]): 14 | fold change (FC) (MIA PaCa-2 [7]): 12 | Activity (MIA PaCa-2 [8]): 50% | inhibition (INH) (MIA PaCa-2 [1]): 80% | fold change (FC) (MIA PaCa-2 [9]): 30 | inhibition (MIA PaCa-2 [10]): Active | Activity (MIA PaCa-2 [11]): <2% | inhibition (INH) (MIA PaCa-2 [12]): 80% | Activity (Mus musculus [13]): Non-toxic | fold change (FC) (MIA PaCa-2 [14]): 40

CCCCCc1ccc(C#Cc2nc(C(N)=O)nn2[C@@H]2O[C@H](CO)[C@@H](O)[C@H]2O)cc1
inhibition (MIA PaCa-2 [1]): inactive

COC(=O)c1nc(C#Cc2ccc(C(F)(F)F)cc2)nn1[C@@H]1O[C@H](COC(C)=O)[C@@H](OC(C)=O)[C@H]1OC(C)=O
inhibition (MIA PaCa-2 [1]): inactive

CCCCCc1ccc(-c2cn(-c3nc(C(N)=O)n([C@@H]4O[C@H](CO)[C@@H](O)[C@H]4O)n3)nn2)cc1
inhibition (MIA PaCa-2 [1]): inactive

CCCc1ccc(C#Cc2nc(C(N)=O)n([C@@H]3O[C@H](CO)[C@@H](O)[C@H]3O)n2)cc1
inhibition (MIA PaCa-2 [1]): inactive

CCCCCc1ccc(C#Cc2nc(C(=O)OC)n([C@@H]3O[C@H](COC(C)=O)[C@@H](OC(C)=O)[C@H]3OC(C)=O)n2)cc1
inhibition (MIA PaCa-2 [1]): inactive
